Test results taken from ChEMBL document CHEMBL1806444, “Synthesis of new chalcone derivatives bearing 2,4-thiazolidinedione and benzoic acid moieties as potential anti-bacterial agents” (2011).
Values after ≈ are worked out from the molar mass of the structure shown.

What was measured:
Type in all cases: functional
[1] = system: Escherichia coli; experiment: Antibacterial activity against 10^5 CFU/mL Escherichia coli 1356 assessed as inhibition of bacterial growth after 24 hrs by microtiter enzyme-linked immunosorbent assay; settings: Escherichia coli, 1356, 24 h
[2] = system: Staphylococcus aureus; experiment: Antibacterial activity against 10^5 CFU/mL Staphylococcus aureus KCTC 503 assessed as inhibition of bacterial growth after 24 hrs by microtiter enzyme-linked immunosorbent assay; settings: KCTC 503, 24 h
[3] = system: Staphylococcus aureus; experiment: Antibacterial activity against 10^5 CFU/mL Staphylococcus aureus RN4220 assessed as inhibition of bacterial growth after 24 hrs by microtiter enzyme-linked immunosorbent assay; settings: RN4220, 24 h
[4] = system: Escherichia coli; experiment: Antibacterial activity against 10^5 CFU/mL Escherichia coli 1682 assessed as inhibition of bacterial growth after 24 hrs by microtiter enzyme-linked immunosorbent assay; settings: Escherichia coli, 1682, 24 h
[5] = system: Staphylococcus aureus; experiment: Antibacterial activity against 10^5 CFU/mL quinolone-resistant Staphylococcus aureus CCARM 3519 assessed as inhibition of bacterial growth after 24 hrs by microtiter enzyme-linked immunosorbent assay; settings: CCARM 3519, 24 h
In short: (§1)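 Broth microdilution MIC. Bacteria grown to mid-log phase in Mueller-Hinton broth, diluted 1000-fold, and inoculated at 10⁵ CFU/mL in MHB, 0.2 mL/well in 96-well plates. Compounds dissolved in DMSO, final DMSO not exceeding 0.05%, in serial dilutions. Oxacillin and norfloxacin served as positive controls. MIC is the lowest concentration giving complete growth inhibition after 24 h at 37 °C.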

[6] = system: Staphylococcus aureus; experiment: Antibacterial activity against 10^5 CFU/mL methicillin-resistant Staphylococcus aureus CCARM 3506 assessed as inhibition of bacterial growth after 24 hrs by microtiter enzyme-linked immunosorbent assay; settings: CCARM 3506, 24 h; in short: as §1
[7] = system: Staphylococcus aureus; experiment: Antibacterial activity against 10^5 CFU/mL quinolone-resistant Staphylococcus aureus CCARM 3505 assessed as inhibition of bacterial growth after 24 hrs by microtiter enzyme-linked immunosorbent assay; settings: CCARM 3505, 24 h; in short: as §1
[8] = system: Staphylococcus aureus; experiment: Antibacterial activity against 10^5 CFU/mL methicillin-resistant Staphylococcus aureus CCARM 3167 assessed as inhibition of bacterial growth after 24 hrs by microtiter enzyme-linked immunosorbent assay; settings: CCARM 3167, 24 h; in short: as §1

Structure (SMILES) | MIC [1] [µg/mL] | MIC [2] [µg/mL] | MIC [3] [µg/mL] | MIC [4] [µg/mL] | MIC [5] [µg/mL] | MIC [6] [µg/mL] | MIC [7] [µg/mL] | MIC [8] [µg/mL]
COC(=O)c1ccc(CN2C(=O)S/C(=C\c3ccc(/C=C/C(=O)c4ccc5ccccc5c4)cc3)C2=O)cc1 | > 64 | > 64 | > 64 | > 64 |  |  |  | 
CCn1cc(C(=O)O)c(=O)c2cc(F)c(N3CCNCC3)cc21 [NORFLOXACIN] | 16 (≈ 50.1 µM) | 2 (≈ 6.26 µM) | 2 (≈ 6.26 µM) | 16 (≈ 50.1 µM) | > 64 | 4 (≈ 12.5 µM) | > 64 | 8 (≈ 25.1 µM)
Cc1ccc(C(=O)/C=C/c2ccc(/C=C3\SC(=O)N(Cc4ccc(C(=O)O)cc4)C3=O)cc2)c(C)c1 | > 64 | > 64 | > 64 | > 64 |  |  |  | 
COc1ccc(C(=O)/C=C/c2ccc(/C=C3\SC(=O)N(Cc4ccc(C(=O)O)cc4)C3=O)cc2)cc1 | > 64 | > 64 | > 64 | > 64 |  |  |  | 
O=C(O)c1ccc(CN2C(=O)S/C(=C\c3ccc(/C=C/C(=O)c4ccccc4Br)cc3)C2=O)cc1 | > 64 | 4 (≈ 7.29 µM) | 2 (≈ 3.65 µM) | > 64 | 2 (≈ 3.65 µM) | 1 (≈ 1.82 µM) | 2 (≈ 3.65 µM) | 1 (≈ 1.82 µM)
O=C(O)c1ccc(CN2C(=O)S/C(=C\c3ccc(/C=C/C(=O)c4ccccc4O)cc3)C2=O)cc1 | > 64 | > 64 | > 64 | > 64 |  |  |  | 
COC(=O)c1ccc(CN2C(=O)S/C(=C\c3ccc(/C=C/C(=O)c4ccccc4Br)cc3)C2=O)cc1 | > 64 | > 64 | > 64 | > 64 |  |  |  | 
Cc1ccc(C(=O)/C=C/c2ccc(/C=C3\SC(=O)N(Cc4ccc(C(=O)O)cc4)C3=O)cc2)cc1 | > 64 | > 64 | > 64 | > 64 |  |  |  | 
O=C(O)c1ccc(CN2C(=O)S/C(=C\c3ccc(/C=C/C(=O)c4ccc(Cl)cc4Cl)cc3)C2=O)cc1 | > 64 | > 64 | > 64 | > 64 |  |  |  | 
COc1cccc(C(=O)/C=C/c2ccc(/C=C3\SC(=O)N(Cc4ccc(C(=O)O)cc4)C3=O)cc2)c1 | > 64 | > 64 | > 64 | > 64 |  |  |  | 
COC(=O)c1ccc(CN2C(=O)S/C(=C\c3ccc(/C=C/C(=O)c4ccc(Br)cc4)cc3)C2=O)cc1 | > 64 | > 64 | > 64 | > 64 |  |  |  | 
O=C(O)c1ccc(CN2C(=O)S/C(=C\c3ccc(/C=C/C(=O)c4ccc(Br)cc4)cc3)C2=O)cc1 | > 64 | > 64 | > 64 | > 64 |  |  |  | 
COC(=O)c1ccc(CN2C(=O)S/C(=C\c3ccc(/C=C/C(=O)c4ccc(Cl)cc4)cc3)C2=O)cc1 | > 64 | > 64 | > 64 | > 64 |  |  |  | 
COC(=O)c1ccc(CN2C(=O)S/C(=C\c3ccc(/C=C/C(=O)c4ccccc4Cl)cc3)C2=O)cc1 | > 64 | > 64 | > 64 | > 64 |  |  |  | 
COC(=O)c1ccc(CN2C(=O)S/C(=C\c3ccc(/C=C/C(=O)c4ccccc4OC)cc3)C2=O)cc1 | > 64 | > 64 | > 64 | > 64 |  |  |  | 
COC(=O)c1ccc(CN2C(=O)S/C(=C\c3ccc(/C=C/C(=O)c4ccccc4)cc3)C2=O)cc1 | > 64 | > 64 | > 64 | > 64 |  |  |  | 
Cc1onc(-c2ccccc2)c1C(=O)N[C@@H]1C(=O)N2[C@@H]1SC(C)(C)[C@@H]2C(=O)O [OXACILLIN] | > 64 | 1 (≈ 2.49 µM) | 1 (≈ 2.49 µM) | > 64 | 1 (≈ 2.49 µM) | > 64 | 1 (≈ 2.49 µM) | > 64
COC(=O)c1ccc(CN2C(=O)S/C(=C\c3ccc(/C=C/C(=O)c4ccc(O)cc4)cc3)C2=O)cc1 | > 64 | > 64 | > 64 | > 64 |  |  |  | 
O=C(O)c1ccc(CN2C(=O)S/C(=C\c3ccc(/C=C/C(=O)c4ccc(O)cc4)cc3)C2=O)cc1 | > 64 | > 64 | > 64 | > 64 |  |  |  | 
COC(=O)c1ccc(CN2C(=O)S/C(=C\c3ccc(/C=C/C(=O)c4cccc(Cl)c4)cc3)C2=O)cc1 | > 64 | > 64 | > 64 | > 64 |  |  |  | 
